For series [1], the target named is T1, Peroxisome proliferator-activated receptor gamma (Homo sapiens, UniProt P37231).
T1 sequence (P37231 whole entry): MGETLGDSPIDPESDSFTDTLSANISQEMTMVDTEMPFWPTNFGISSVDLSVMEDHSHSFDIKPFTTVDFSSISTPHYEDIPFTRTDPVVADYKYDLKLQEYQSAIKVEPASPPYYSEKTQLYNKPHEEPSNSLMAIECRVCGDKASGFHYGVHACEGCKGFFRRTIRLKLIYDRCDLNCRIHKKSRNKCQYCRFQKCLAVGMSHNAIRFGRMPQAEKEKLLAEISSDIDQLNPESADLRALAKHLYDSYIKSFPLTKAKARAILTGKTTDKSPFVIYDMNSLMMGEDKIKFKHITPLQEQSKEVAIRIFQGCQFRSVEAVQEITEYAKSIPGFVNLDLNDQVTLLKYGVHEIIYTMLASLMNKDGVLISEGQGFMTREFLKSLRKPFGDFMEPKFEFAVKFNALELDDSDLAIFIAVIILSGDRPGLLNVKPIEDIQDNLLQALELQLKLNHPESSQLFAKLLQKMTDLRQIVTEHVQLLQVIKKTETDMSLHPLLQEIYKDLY
Briefly: Inhibition of peroxisome proliferator-activated receptors gamma (unknown origin). The procedure, abridged:
(§1)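 Radioligand binding selectivity screen was run at 10 μM, mean of three determinations. Where inhibition exceeded 50%, full concentration-displacement curves were run in triplicate and IC50 was obtained by nonlinear least-squares regression.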

A short description of series [2]: Inhibition of adenosine transporter (unknown origin). The arrangement: species or system Homo sapiens. The procedure, abridged:
as §1

Series [3] in a line: Cmax in C57Bl/6 mouse at 2 mg/kg, iv measured after 480 mins by LC-MS/MS analysis. Particulars: in vivo. It counts as ADME, organism-based. The procedure, abridged: (§2)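 Male C57Bl/6 mice (20-25 g) given a single IV dose (2 mg/kg) or oral dose (10 mg/kg). Blood was sampled at 5, 15, 30, 60, 120, 240, 360 and 480 min and plasma prepared by centrifugation. Plasma drug levels were measured by LC/MS/MS. Values are mean (CV%), N=3.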

A short description of series [4]: Tmax in C57Bl/6 mouse at 10 mg/kg, po measured after 480 mins by LC-MS/MS analysis. As to conditions: in vivo. The class given is ADME, organism-based. The procedure, abridged: as §2
Series [5] in a line: Unbound fraction in C57Bl/6 mouse plasma. It counts as ADME, cell-free. In outline:
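Plasma and brain binding were determined by equilibrium dialysis at 1 μM.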

For series [6], the target named is Leucine-rich repeat serine/threonine-protein kinase 2 (Mus musculus) (UniProt Q5S006). Briefly: In vivo inhibition of LRRK2 in C57Bl/6 mouse brain assessed as decrease in pSer935 LRRK2 measured after 1 hr by Western blotting analysis. It counts as functional, organism-based. Particulars: dose 1-100 mg/kg, route po. In outline:
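Male C57Bl/6 mice, 20-25 g. Single oral dose of 1-100 mg/kg suspended in 30% Captisol (10 mL/kg), or vehicle, given 1 h before CO2 euthanasia. Cortex frozen on dry ice and pSer935 LRRK2 read by Western blot. n = 5 per group.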
(In western blotting, separated proteins are transferred to a membrane and probed.)

The nature of series [7]: Toxicity in C57Bl/6 mouse assessed as change in body weight measured after 11 days. Particulars: in vivo, 264 h, time 11 day. The procedure, abridged: (§3)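 Male C57Bl/6 mice, singly housed on a reversed 12 h light cycle, were fed diet formulated to give 3, 10, 30, 60 or 120 mg/kg/day (assumes 3 g/day intake) or untreated diet for 11 days. Body weight and food intake were monitored. Spontaneous locomotion and rearing were recorded over 60 min. On day 11, mice were euthanized 4, 8 or 24 h after dark onset and plasma and brain drug levels measured; n = 5 per group.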

The nature of series [8]: Toxicity in C57Bl/6 mouse assessed as lower food intake measured after 1 to 3 days. Particulars: in vivo, time 1-3 day. The procedure, abridged: as §3
Series [9] deals with Leucine-rich repeat serine/threonine-protein kinase 2 (Mus musculus) (UniProt Q5S006). Briefly: In vivo inhibition of LRRK2 in C57Bl/6 mouse brain assessed as reduction in pSer935 LRRK2 administered for 11 days and measured after 4 hrs by Western blotting analysis. The class given is functional, organism-based. Particulars: dose 3-120 mg/kg, time 11.0 day. In outline: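 Male C57Bl/6 mice, singly housed on a reversed light cycle. Fed drug diet targeted to 3, 10, 30, 60 or 120 mg/kg/day (assuming 3 g/day intake), or untreated diet, for 11 days. Killed 4, 8 or 24 h after dark-cycle onset, n = 5 per group. Cortex immunoblotted for pSer935/total LRRK2 and total LRRK2/GAPDH. Total LRRK2 detected with MJFF2 antibody.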

In series [10] the test system is Mus musculus. The experiment in a line: Effect on behavioral changes in 14 weeks old MitoPark mouse striatum assessed as dopamine level at 30 mg/kg/day by HPLC analysis. The class given is functional. In outline: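 Striatum from MitoPark mice on diet targeting 30 mg/kg/day or vehicle diet (wild-type littermate controls) was homogenized by sonication in 0.1 M acid at 0.1 g/mL. Samples were held 60 min at 4 °C and centrifuged. Dopamine, DOPAC and HVA were measured by HPLC with electrochemical detection against a 3,4-DHBA internal standard and standard curves. Mean ± SEM.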

Series [11] deals with Mus musculus. The experiment in a line: Effect on behavioral changes in 8 weeks old MitoPark mouse striatum assessed as TH level at 30 mg/kg/day administered for 3 weeks by […] relative to control. The class given is functional.
For series [12], the target named is Leucine-rich repeat serine/threonine-protein kinase 2 (Mus musculus) (UniProt Q5S006). Briefly: In vivo inhibition of LRRK2 in 20 weeks old MitoPark mouse lung assessed as reduction in total LRRK2 protein level at 30 mg/kg/day administered for 15 weeks by Western blotting analysis. It counts as functional, organism-based. In outline: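 MitoPark mice on drug-containing diet targeted to 30 mg/kg/day from 5 weeks of age, with the diet reformulated every 3 weeks to hold the target. Untreated-diet MitoPark and wild-type littermate controls. Killed by CO2 at 20 weeks of age. Lung and kidney taken from 5 mice per group for pSer935 and total LRRK2 immunoblots.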

In series [13] the test system is Mus musculus. Briefly: Effect on histological changes in 20 weeks old MitoPark mouse kidney assessed as kidney darkening at 30 mg/kg/day administered for 15 weeks by hematoxylin and eosin staining based microscopic analysis. It counts as functional, organism-based. The procedure, abridged:
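MitoPark mice were fed diet targeting 30 mg/kg/day or vehicle for 15 weeks and euthanized at 20 weeks of age (n=5/group). Kidney and lung were fixed in 10% neutral buffered formalin, paraffin-embedded, sectioned at 5 µm, H&E-stained and examined microscopically.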

These results are taken from ChEMBL document CHEMBL5653623 (J Pharmacol Exp Ther, 2015).

Active and inactive are the calls of the source. The calls are words filed in the database; no cut-off is given here.

Sequence of Leucine-rich repeat serine/threonine-protein kinase 2 (Mus musculus) (Q5S006 whole entry): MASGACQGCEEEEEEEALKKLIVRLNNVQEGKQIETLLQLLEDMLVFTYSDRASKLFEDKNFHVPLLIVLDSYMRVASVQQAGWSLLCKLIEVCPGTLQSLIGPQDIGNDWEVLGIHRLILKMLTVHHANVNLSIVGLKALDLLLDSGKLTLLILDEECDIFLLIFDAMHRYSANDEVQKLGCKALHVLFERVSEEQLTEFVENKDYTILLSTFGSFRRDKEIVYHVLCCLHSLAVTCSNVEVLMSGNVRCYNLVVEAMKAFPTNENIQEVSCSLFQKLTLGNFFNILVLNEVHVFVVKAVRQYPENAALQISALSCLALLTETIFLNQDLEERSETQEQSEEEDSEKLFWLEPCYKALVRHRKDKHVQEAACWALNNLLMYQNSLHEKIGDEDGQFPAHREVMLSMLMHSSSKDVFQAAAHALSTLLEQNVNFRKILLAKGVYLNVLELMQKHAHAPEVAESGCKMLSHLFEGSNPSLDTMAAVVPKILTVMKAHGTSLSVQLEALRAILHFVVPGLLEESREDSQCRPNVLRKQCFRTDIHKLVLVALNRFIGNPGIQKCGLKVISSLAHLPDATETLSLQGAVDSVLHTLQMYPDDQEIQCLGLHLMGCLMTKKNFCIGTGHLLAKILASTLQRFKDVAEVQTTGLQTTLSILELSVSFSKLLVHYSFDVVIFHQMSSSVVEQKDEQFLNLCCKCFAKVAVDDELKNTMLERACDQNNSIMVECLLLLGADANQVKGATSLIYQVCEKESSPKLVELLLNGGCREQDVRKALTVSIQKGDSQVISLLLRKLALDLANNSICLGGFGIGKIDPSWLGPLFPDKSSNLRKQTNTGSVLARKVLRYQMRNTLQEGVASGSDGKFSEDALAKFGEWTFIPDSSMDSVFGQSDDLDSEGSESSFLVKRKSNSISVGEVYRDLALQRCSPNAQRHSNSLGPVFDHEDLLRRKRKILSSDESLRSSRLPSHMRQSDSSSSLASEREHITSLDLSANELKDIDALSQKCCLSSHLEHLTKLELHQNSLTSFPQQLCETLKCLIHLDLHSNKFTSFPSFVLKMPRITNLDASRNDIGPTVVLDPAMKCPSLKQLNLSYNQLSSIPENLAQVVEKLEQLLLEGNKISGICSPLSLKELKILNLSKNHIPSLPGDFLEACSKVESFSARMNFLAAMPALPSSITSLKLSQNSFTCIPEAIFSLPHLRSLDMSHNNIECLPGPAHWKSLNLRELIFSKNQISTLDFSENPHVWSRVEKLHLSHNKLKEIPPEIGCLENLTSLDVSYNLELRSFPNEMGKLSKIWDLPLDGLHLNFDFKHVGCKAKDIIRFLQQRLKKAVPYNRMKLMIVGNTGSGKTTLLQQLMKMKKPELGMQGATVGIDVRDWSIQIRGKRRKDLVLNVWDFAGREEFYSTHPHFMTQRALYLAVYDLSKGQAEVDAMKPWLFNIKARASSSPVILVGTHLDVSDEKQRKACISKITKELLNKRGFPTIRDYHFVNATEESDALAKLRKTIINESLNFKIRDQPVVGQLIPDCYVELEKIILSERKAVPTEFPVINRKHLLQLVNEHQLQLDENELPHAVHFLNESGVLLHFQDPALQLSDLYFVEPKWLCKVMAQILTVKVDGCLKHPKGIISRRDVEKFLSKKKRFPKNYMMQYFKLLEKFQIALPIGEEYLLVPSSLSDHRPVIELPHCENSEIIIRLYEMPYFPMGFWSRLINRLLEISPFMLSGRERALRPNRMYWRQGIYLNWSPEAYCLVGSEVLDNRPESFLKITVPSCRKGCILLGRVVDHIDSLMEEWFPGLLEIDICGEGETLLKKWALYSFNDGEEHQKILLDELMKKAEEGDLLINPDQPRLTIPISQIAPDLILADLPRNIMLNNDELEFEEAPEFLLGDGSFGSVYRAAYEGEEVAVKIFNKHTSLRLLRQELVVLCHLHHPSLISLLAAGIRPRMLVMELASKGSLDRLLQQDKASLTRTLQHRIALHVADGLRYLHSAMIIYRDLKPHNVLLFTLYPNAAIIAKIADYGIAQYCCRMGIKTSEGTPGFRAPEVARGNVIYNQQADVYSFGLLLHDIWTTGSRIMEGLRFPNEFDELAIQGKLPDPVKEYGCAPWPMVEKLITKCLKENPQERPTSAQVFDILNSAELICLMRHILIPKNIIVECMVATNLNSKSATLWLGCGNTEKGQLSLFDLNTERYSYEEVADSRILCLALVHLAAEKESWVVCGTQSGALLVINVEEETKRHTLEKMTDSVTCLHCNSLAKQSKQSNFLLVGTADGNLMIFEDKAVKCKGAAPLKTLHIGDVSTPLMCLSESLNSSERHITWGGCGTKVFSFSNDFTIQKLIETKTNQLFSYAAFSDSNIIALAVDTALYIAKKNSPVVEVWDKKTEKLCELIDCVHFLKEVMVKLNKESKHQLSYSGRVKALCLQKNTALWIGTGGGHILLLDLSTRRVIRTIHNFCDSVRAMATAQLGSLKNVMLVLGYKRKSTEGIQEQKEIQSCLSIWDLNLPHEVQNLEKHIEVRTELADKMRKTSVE

For `C[C@@H]1CN(c2cc(-c3n[nH]c4ccc(OC5(C)CC5)cc34)ncn2)C[C@H](C)O1` [MLi-2], the IC50 – broadly, the concentration that inhibits the measured activity by half – in series [1] worked out at 6.5 µM; in [2], 9.7 µM. For the same compound, the highest level in [3] (Cmax) was 716 nM. Moreover, the Tmax (in general, the time at which the peak concentration occurs) in series [4] was 45 min. Moreover, in series [5], the fraction unbound (usually the share of the substance not bound to proteins or other matrix) stood at 0.008. Besides, the inhibition result in series [6] and in series [9] was “Dose-Dependent Effect” in each case. Besides, the Activity result in series [7] is “Non-Toxic”; in series [8], “Toxic”; with Mus musculus [10], 1105 ng/g; in the series with Mus musculus [11] it was 49.89%. Also, in series [12], the inhibition result is “Active”. The result in the series with Mus musculus [13] was inactive.
